Results published in ChEMBL document CHEMBL1811760, “Structure-activity relationships of C-17-substituted estratriene-3-O-sulfamates as anticancer agents” (J Med Chem, 2011).
Activity calls are given as the source filed them. No cut-off for these calls is given here.

Assays:
DU-145 = assay: Antiproliferative activity against human DU145 cells after 96 hrs by WST1 assay; assay type: functional; conditions: DU-145, 96 h
Method in brief: (§1)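 Cells were grown in RPMI-1640 with 10% FBS at 37 °C in 5% CO2, then seeded at 5000 cells/well. They were exposed to compound at 10^-9–10^-4 M or vehicle for 96 h. Live cells were read by WST-1 and expressed as percent of mean control, from which GI50 was calculated. Runs were done in triplicate.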

HOP-62 = assay: Growth inhibition of human HOP62 cells; assay type: functional
HCT-116 = assay: Growth inhibition of human HCT116 cells; assay type: functional
SF-539 = assay: Growth inhibition of human SF539 cells; assay type: functional
UACC-62 = assay: Growth inhibition of human UACC62 cells; assay type: functional
OVCAR-3 = assay: Growth inhibition of human OVCAR3 cells; assay type: functional
SN12C = assay: Growth inhibition of human SN12C cells; assay type: functional
[1] = Growth inhibition of human NCI60 cells; assay type: functional
MDA-MB-231 = assay: Antiproliferative activity against estrogen-negative human MDA-MB-231 cells after 96 hrs by WST1 assay; assay type: functional; conditions: MDA-MB-231, 96 h; method in brief: as §1
MCF7 = assay: Antiproliferative activity against estrogen-positive human MCF7 cells; assay type: functional
Mus musculus [2] = assay: Antiangiogenic activity in Matrigel plug implanted C57BL/6J mouse assessed as inhibition of bFGF-induced angiogenesis at 10 mg/kg, po administered 24 hrs after implantation for 4 days measured by FITC-conjugated dextran staining based fluorimetry; assay type: functional, organism-based; design: dose 10 mg/kg
Method in brief: (§2)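 Female C57BL/6J mice (6–8 weeks) were injected subcutaneously in the flanks with 0.5 mL ice-cold Matrigel plus 500 ng bFGF. Oral dosing in vehicle (10% THF, 90% PG) ran daily for 4 days, starting 24 h after Matrigel. Groups had five mice. FITC-dextran (0.1 mL of 0.25 mg/mL) was given iv and mice killed 20 min later. Plugs were digested in Dispase 16 h at 37 °C, and supernatant fluorescence read at ex 480/em 520 nm against a FITC-dextran standard curve.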

Mus musculus [3] = assay: Antiangiogenic activity in Matrigel plug implanted C57BL/6J mouse assessed as inhibition of bFGF-induced angiogenesis at 20 mg/kg, po administered 24 hrs after implantation for 4 days measured by FITC-conjugated dextran staining based fluorimetry; assay type: functional, organism-based; design: dose 20 mg/kg; method in brief: as §2

| Compound | GI50 (DU-145) | GI50 (HOP-62) | GI50 (HCT-116) | GI50 (SF-539) | GI50 (UACC-62) | GI50 (OVCAR-3) | GI50 (SN12C) | GI50 [1] | GI50 (MDA-MB-231) | GI50 (MCF7) | further results |
| --- | --- | --- | --- | --- | --- | --- | --- | --- | --- | --- | --- |
| CCc1cc2c(cc1OS(N)(=O)=O)CC[C@@H]1[C@@H]2CC[C@]2(C)[C@@H](CCOC)CC[C@@H]12 | 3400 nM | 4900 nM | 2700 nM | 5010 nM | 2340 nM | 4070 nM | 4680 nM | 4570 nM | – | – | – |
| COc1cc2c(cc1OS(N)(=O)=O)CC[C@@H]1[C@@H]2CC[C@]2(C)[C@@H](CC(C)O)CC[C@@H]12 (some centres not stated) | 140 nM | 48 nM | 25 nM | 23 nM | < 10 nM | < 10 nM | 52 nM | 28 nM | 140 nM | – | – |
| COc1cc2c(cc1O)CC[C@@H]1[C@@H]2CC[C@]2(C)[C@@H](CC(C)=O)CC[C@@H]12 | 2400 nM | – | – | – | – | – | – | – | – | – | – |
| CCc1cc2c(cc1OS(N)(=O)=O)CC[C@@H]1[C@@H]2CC[C@]2(C)[C@@H](COS(N)(=O)=O)CC[C@@H]12 | 290 nM | 61 nM | 38 nM | 56 nM | 22 nM | 19 nM | 309 nM | 85 nM | 430 nM | – | – |
| CCc1cc2c(cc1O)CC[C@@H]1[C@@H]2CC[C@]2(C)/C(=C\CO)CC[C@@H]12 | – | – | – | – | – | – | – | – | – | 670 nM | – |
| CCc1cc2c(cc1O)CC[C@@H]1[C@@H]2CC[C@]2(C)[C@@H](COC)CC[C@@H]12 | 25300 nM | – | – | – | – | – | – | – | 9200 nM | – | – |
| CCc1cc2c(cc1O)CC[C@@H]1[C@@H]2CC[C@]2(C)/C(=C/COC)CC[C@@H]12 | – | – | – | – | – | – | – | – | – | > 10000 nM | – |
| COc1cc2c(cc1OS(N)(=O)=O)CC[C@@H]1[C@@H]2CC[C@]2(C)[C@@H](C/C(C)=N\O)CC[C@@H]12 | 2090 nM | – | – | – | – | – | – | – | 2350 nM | – | – |
| COc1cc2c(cc1OS(N)(=O)=O)CC[C@@H]1[C@@H]2CC[C@]2(C)[C@@H](CC(C)=O)CC[C@@H]12 | 89 nM | < 10 nM | < 10 nM | < 10 nM | < 10 nM | < 10 nM | < 10 nM | 21 nM | 68 nM | < 5 nM | Activity (Mus musculus [2]): Active; Activity (Mus musculus [3]): Active |
| CCc1cc2c(cc1O)CC[C@@H]1[C@@H]2CC[C@]2(C)/C(=C/CO)CC[C@@H]12 | – | – | – | – | – | – | – | – | – | 770 nM | – |
| CCc1cc2c(cc1OS(N)(=O)=O)CC[C@@H]1[C@@H]2CC[C@]2(C)[C@@H](CCOS(N)(=O)=O)CC[C@@H]12 | – | – | – | – | – | – | – | – | – | 5640 nM | – |
| CCOC(=O)/C=C1\CC[C@H]2[C@@H]3CCc4cc(O)c(CC)cc4[C@H]3CC[C@]12C | – | – | – | – | – | – | – | – | – | 30600 nM | – |
| CCc1cc2c(cc1O)CC[C@@H]1[C@@H]2CC[C@]2(C)[C@@H](CC(C)=O)CC[C@@H]12 | 18900 nM | – | – | – | – | – | – | – | – | 5790 nM | – |
| CCc1cc2c(cc1OS(N)(=O)=O)CC[C@@H]1[C@@H]2CC[C@]2(C)/C(=C/CO)CC[C@@H]12 | – | 420 nM | 270 nM | 220 nM | 470 nM | 230 nM | 580 nM | 490 nM | – | 10000 nM | – |
| CCc1cc2c(cc1O)CC[C@@H]1[C@@H]2CC[C@]2(C)[C@@H](CCOC)CC[C@@H]12 | – | – | – | – | – | – | – | – | – | 24800 nM | – |
| CCc1cc2c(cc1O)CC[C@@H]1[C@@H]2CC[C@]2(C)[C@@H](C(C)=O)CC[C@@H]12 | 2000 nM | – | – | – | – | – | – | – | – | – | – |
| CCc1cc2c(cc1O)CC[C@@H]1[C@@H]2CC[C@]2(C)[C@@H](CCO)CC[C@@H]12 | – | – | – | – | – | – | – | – | – | 2520 nM | – |

| Compound | GI50 (DU-145) | GI50 (HOP-62) | GI50 (HCT-116) | GI50 (SF-539) | GI50 (UACC-62) | GI50 (OVCAR-3) | GI50 (SN12C) | GI50 [1] | GI50 (MDA-MB-231) | GI50 (MCF7) | further results |
| --- | --- | --- | --- | --- | --- | --- | --- | --- | --- | --- | --- |
| COc1cc2c(cc1O)CC[C@@H]1[C@@H]2CC[C@]2(C)[C@@H](C(C)=O)CC[C@@H]12 | 300 nM | – | – | – | – | – | – | – | 390 nM | – | – |
| CCOC(=O)/C=C1/CC[C@H]2[C@@H]3CCc4cc(O)c(CC)cc4[C@H]3CC[C@]12C | – | – | – | – | – | – | – | – | – | 31100 nM | – |
| CCc1cc2c(cc1O)CC[C@@H]1[C@@H]2CC[C@]2(C)[C@@H](CC#N)CC[C@@H]12 | – | – | – | – | – | – | – | – | – | > 100000 nM | – |
| CCc1cc2c(cc1OS(N)(=O)=O)CC[C@@H]1[C@@H]2CC[C@]2(C)[C@@H](CC(F)F)CC[C@@H]12 | 1810 nM | 3890 nM | 2820 nM | 1950 nM | 4900 nM | 3470 nM | 5370 nM | 3090 nM | – | – | – |
| CCOC(=O)/C=C1\CC[C@H]2[C@@H]3CCc4cc(OS(N)(=O)=O)c(CC)cc4[C@H]3CC[C@]12C | – | – | – | – | – | – | – | – | – | 1850 nM | – |
| CCc1cc2c(cc1OS(N)(=O)=O)CC[C@@H]1[C@@H]2CC[C@]2(C)[C@@H](CCF)CC[C@@H]12 | 780 nM | 3720 nM | 3390 nM | 5250 nM | 3890 nM | 22900 nM | 7590 nM | 6310 nM | – | – | – |
| CCc1cc2c(cc1OS(N)(=O)=O)CC[C@@H]1[C@@H]2CC[C@]2(C)[C@@H](CC(C)=O)CC[C@@H]12 | 160 nM | – | – | – | – | – | – | – | 180 nM | 320 nM | – |
| CCc1cc2c(cc1O)CC[C@@H]1[C@@H]2CC[C@]2(C)[C@@H](CCF)CC[C@@H]12 | 3400 nM | – | – | – | – | – | – | – | – | – | – |
| CCc1cc2c(cc1OS(N)(=O)=O)CC[C@@H]1[C@@H]2CC[C@]2(C)[C@@H](OS(N)(=O)=O)CC[C@@H]12 | – | < 10 nM | – | < 10 nM | < 10 nM | < 10 nM | 28 nM | 18 nM | – | – | – |
| CCc1cc2c(cc1O)CC[C@@H]1[C@@H]2CC[C@]2(C)[C@@H](CO)CC[C@@H]12 | 10100 nM | – | – | – | – | – | – | – | 6300 nM | – | – |
| CCc1cc2c(cc1OS(N)(=O)=O)CC[C@@H]1[C@@H]2CC[C@]2(C)[C@@H](CCO)CC[C@@H]12 | – | 250 nM | 270 nM | 350 nM | 2890 nM | 11500 nM | 2450 nM | 1730 nM | – | < 500 nM | – |
| CCOC(=O)C[C@H]1CC[C@H]2[C@@H]3CCc4cc(OS(N)(=O)=O)c(CC)cc4[C@H]3CC[C@]12C | – | 590 nM | 350 nM | 220 nM | 450 nM | 220 nM | 630 nM | 520 nM | – | 4190 nM | – |
| CCc1cc2c(cc1O)CC[C@@H]1[C@@H]2CC[C@]2(C)[C@@H](CC(F)F)CC[C@@H]12 | 60000 nM | – | – | – | – | – | – | – | – | – | – |
| CCOC(=O)C[C@H]1CC[C@H]2[C@@H]3CCc4cc(O)c(CC)cc4[C@H]3CC[C@]12C | – | – | – | – | – | – | – | – | – | 26400 nM | – |
| COc1cc2c(cc1OS(N)(=O)=O)CC[C@@H]1[C@@H]2CC[C@]2(C)[C@@H](C(C)=O)CC[C@@H]12 | 46 nM | – | – | – | – | – | – | – | 48 nM | – | – |
| CCc1cc2c(cc1OS(N)(=O)=O)CC[C@@H]1[C@@H]2CC[C@]2(C)[C@@H](COC)CC[C@@H]12 | 330 nM | 45 nM | 22 nM | < 10 nM | – | < 10 nM | 72 nM | 42 nM | 530 nM | – | – |
